Structures are written as SMILES. Entries after “also recorded” stand apart in the source; their conditions may differ.

Data set [1] can be described thus: Cytotoxic activity via the MTT method. It counts as cell-based, human. The settings on record: human, HepG2 cells.
Data set [2] has as its system human hepatocellular carcinoma cell line (HepG2). Put plainly: Cytotoxic activity via the MTT method. The format is cell-based. The settings on record: highest concentration tested 500 µM.
Data set [3] has as its system P. falciparum NF54 gametocytes (stages IV, V). Put plainly: Exflagellation-blocking bioassay. The format is cell-based, Plasmodium falciparum. The note with it: 1 µM; ≥ 75% high, 25 to 75% average, below 25% inactive. In short, it runs like this:
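Stage IV–V gametocytes were first checked for exflagellation (≥30 exflagellating microgametocytes per 1000 RBC). They were then exposed for 48 h to test compound at 1 µM in triplicate, with DMSO ≤0.5% and DHA 1 µM as controls. Exflagellation was induced in ookinete medium containing xanthurenic acid, 20 min at 24 °C, and counted by microscopy at 1000×. Inhibition ≥75% was classed active.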

For data set [4] the following is noted: in silico predictions ref 77; cited from earlier work.
In the next data set the test system is P. falciparum W2 clone. Put plainly: In vitro antimalarial activity via the SYBR Green I assay. It counts as cell-based, Plasmodium falciparum. In short, it runs like this: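 Sorbitol-synchronized parasites in human O+ erythrocytes (0.5% parasitaemia, 2% haematocrit) received twofold dilutions of test compound, 1.56–200 µM final, in triplicate; artemisinin 170 nM was the control. Incubation was 72 h at 37 °C under 5% CO2/5% O2/90% N2. Cells were lysed in Tris/EDTA/saponin/Triton buffer with SYBR Green I, 30 min at 24 °C in the dark; ex 485/em 590 nm, uninfected-RBC blank subtracted. SI = HepG2 CC50 (MTT, 72 h) ÷ IC50.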

As for `CC(=O)OCc1cn(-c2n[nH]c(C)n2)nn1` [Compound 13d, (1-(5-methyl-1H-1,2,4-triazol-3-yl)-1H-1,2,3-triazol-4-yl)methyl acetate], in data set [1], the CC50 at 72 h was no less than 500 µM and the viability at 72 h, 500 µM came out at 80%. Further, the “Cytotoxicity to HepG2 cells (in words)” value in data set [2] is reported as “non-cytotoxic; also recorded: no cytotoxicity”.
Take `CC(=O)OCc1cn(-c2n[nH]c(C(F)(F)F)n2)nn1` [Compound 14d, (1-(5-(trifluoromethyl)-1H-1,2,4-triazol-3-yl)-1H-1,2,3-triazol-4-yl)methyl acetate]: in data set [3], the “Potential to block malaria transmission (classification)” value is “high potential to block malaria transmission; also recorded: strong potential to block malaria transmission”. In addition, in data set [1], the CC50 at 72 h was no less than 500 µM and the viability at 72 h, 500 µM amounted to 93.4%. Also, the “Cytotoxicity to HepG2 cells (in words)” value in data set [2] is “non-cytotoxic; also recorded: no cytotoxicity”.
`COc1cc(NC(C)CCCN)c2ncccc2c1` (stereo not drawn) [primaquine]: the Plasma protein binding entry in data set [4] is given as “high plasm protein binding”.
With `C[C@@H]1CC[C@H]2[C@@H](C)C(=O)O[C@@H]3O[C@@]4(C)CC[C@@H]1[C@]32OO4` [Artemisinin], in data set [4], the Plasma protein binding entry is reported as “high plasm protein binding”. In data set [1], this compound displayed a CC50 at 72 h of no less than 500 µM and a viability at 72 h, 500 µM of 100%. Further, the “SI (selectivity index)” value with P. falciparum W2 clone (CC50 HepG2 divided by IC50 W2) was ≥ 23,809. Also, the IC50 in the data set on P. falciparum W2 clone (Plasmodium falciparum, W2, 72 h, read-out: IC50 W2) came to 0.021 ± 0.004 µM.
With `OC(c1cc(C(F)(F)F)nc2c(C(F)(F)F)cccc12)C1CCCCN1` (stereo not drawn) [mefloquine], the Plasma protein binding entry in data set [4] is recorded as “high plasm protein binding”.
As for `CCN(CC)CCCC(C)Nc1ccnc2cc(Cl)ccc12` (stereo not drawn) [chloroquine], the Plasma protein binding entry in data set [4] is reported as “high plasm protein binding”.

Source of the values: article PMC11881275 (Malaria Journal, 2025).
